Experimental data as given in ChEMBL document CHEMBL4732044, “Discovery of a promising agent IQZ23 for the treatment of obesity and related metabolic disorders” (Eur J Med Chem, 2020).
Blank lines part the entries; values can stand above or below the molecule they belong to. Calls of active or inactive are those of the source. The rule behind the calls is not given here.

How the values were obtained:
[1] = system: 3T3-L1; test: Lipid lowering activity in mouse 3T3-L1 cells assessed as adipogenic cocktail-induced triglyceride levels at 1 uM by GPO-POD assay; type: functional, cell-based; conditions: time day <=6
How it was run: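 Confluent 3T3-L1 cells were treated from day 0 in cocktail (IBMX, dexamethasone, insulin) for 3 days, then re-dosed in insulin medium for 3 more days. For dose–response, concentrations were 0–10 µM (0.01, 0.1, 0.3, 1, 3, 10). On day 6, cells were lysed in 0.2% Triton X-100 and TG was measured by GPO-POD and normalized to BCA protein as % of control. EC50 was fitted from the dose–response. N = 4.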

[2] = system: 3T3-L1; test: Lipid lowering activity in mouse 3T3-L1 cells assessed as adipogenic cocktail-induced triglyceride levels at 1 uM after 3 days by GPO-POD assay relative to control; type: functional; conditions: time 3 day
How it was run: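 3T3-L1 cells were differentiated (cocktail on days 0–3, insulin thereafter) with 1 µM compound present during defined windows (days 0–3, 3–6, 6–9, or 0–3/0–6/0–9). TG was measured at day 9 by GPO-POD after Triton X-100 lysis and sonication. TG was normalized to BCA protein and expressed as % of differentiated control.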

[3] = system: 3T3-L1; test: Inhibition of mouse 3T3-L1 cells adipocyte differentiation assessed as reduction in adipogenic cocktail-induced C/EBPalpha protein expression at 0.3 to 1 uM after 24 hrs by Western blot analysis; type: functional, cell-based; conditions: dose 0.3-1 µM
How it was run: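 3T3-L1 preadipocytes were exposed to adipogenic cocktail with compound (0.3 or 1 µM) and harvested on day 1. Lysates were resolved by SDS-PAGE, immunoblotted (primary antibody overnight at 4 °C, HRP secondary) and quantified by densitometry normalized to actin.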

[4] = system: 3T3-L1; test: Inhibition of mouse 3T3-L1 cells adipocyte differentiation assessed as reduction in adipogenic cocktail-induced SCD1 protein expression at 0.3 to 1 uM after 6 days by Western blot analysis; type: functional, cell-based; conditions: dose 0.3-1 µM, time 6.0 day
How it was run: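 3T3-L1 preadipocytes were differentiated with cocktail for 3 days, then insulin medium for 3 days, with compound (0.3 or 1 µM) present throughout. Cells were harvested on day 6 and proteins measured by Western blot, with densitometry normalized to actin.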

[5] = system: 3T3-L1; test: Activation of AMPK pathway in adipogenic cocktail-induced mouse 3T3-L1 cells with SiRNA-induced AMPKalpha knock down assessed as decrease in C/EBPalpha protein expression at 1 uM after 24 hrs by Western blot analysis; type: cell-based
How it was run: (§1)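 3T3-L1 cells at 80% density transfected with 50 nM AMPKα siRNA or negative control for 24 h. Once confluent, differentiated with adipogenic cocktail with or without compound. Protein by Western blot normalized to actin. TG measured by GPO-POD kit, normalized to BCA protein, expressed as % of control.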

[6] = system: 3T3-L1; test: Activation of AMPK pathway in adipogenic cocktail-induced mouse 3T3-L1 cells with SiRNA-induced AMPKalpha knock down assessed as decrease in TG level at 1 uM after 6 days by GPO-POD assay; type: cell-based; conditions: time 6.0 day; how it was run: as §1
[7] = system: 3T3-L1; test: Activation of AMPK pathway in mouse 3T3-L1 cells assessed as increase in CPT1beta mRNA expression at 0.3 to 1 uM after 24 hrs by RT-qPCR analysis; type: cell-based; conditions: filed as activator, dose 0.3-1 µM
[8] = system: 3T3-L1; test: Activation of AMPK pathway in mouse 3T3-L1 cells assessed as increase in NRF2 mRNA expression at 0.3 to 1 uM after 24 hrs by RT-qPCR analysis; type: cell-based; conditions: filed as activator, dose 0.3-1 µM
[9] = system: Mus musculus; test: Anti-hyperglycemic activity in high fat diet-induced obese C57BL/6J mouse model assessed as decrease in blood glucose level at 20 mg/kg, ip after 6 hrs; type: functional, organism-based
How it was run: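 C57BL/6J mice fed HFC diet (60% fat, 1% cholesterol). Single i.p. injection of saline or compound at 20 mg/kg. Blood glucose measured with a glucose monitor at 0, 0.5, 1, 2, 4, 8, 12 and 24 h.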

[10] = system: Mus musculus; test: Antiobesity activity in high fat diet-induced obese C57BL/6J mouse model assessed as decrease in AUC of GTT at 20 mg/kg, ip administered for every other days for 3 weeks by GTT method; type: functional, organism-based
How it was run: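 Male C57BL/6J mice on HFC diet dosed i.p. For GTT, after 3 weeks of treatment: 6 h fast, then i.p. glucose 2 g/kg. For ITT, after 6 weeks: 6 h fast, then i.p. insulin 0.4 U/mouse. Tail-vein glucose measured at 0, 15, 30, 60 and 120 min; AUC calculated.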

[11] = AUC(0 to t) in Sprague-Dawley rat at 2 mg/kg, iv up to 24 hrs by LC-MS/MS analysis; type: ADME, organism-based; parameters: route intravenous, dose 2 mg/kg, time <=24; conditions: in vivo
How it was run: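 Male Sprague-Dawley rats (180-220 g, n = 3) received a single intravenous dose of 2 mg/kg in ethanol/saline (5:95). Blood was sampled at 0, 30 min, 1, 2, 4, 8, 12 and 24 h after dosing and centrifuged to plasma. Plasma drug levels were measured by LC-MS/MS, and pharmacokinetic parameters were calculated from the concentration-time data.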

[12] = Apparent volume of distribution in Sprague-Dawley rat at 2 mg/kg, iv up to 24 hrs by LC-MS/MS analysis; type: ADME, organism-based; conditions: in vivo, read-out: Vz
How it was run: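 Male SD rats (180–220 g, n = 3) received compound in ethanol/saline (5:95), either intravenously at 2 mg/kg or intragastrically at 5 mg/kg. Plasma was sampled at 0, 0.5, 1, 2, 4, 8, 12 and 24 h. Concentrations were measured by LC-MS/MS, and PK parameters were calculated from the concentration–time data.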

[13] = system: Mus musculus; test: Antiobesity activity in high fat diet-induced obese C57BL/6J mouse model assessed as albumin level at 20 mg/kg, ip administered for every other days for 6 weeks by auto-analyzer method (reference value: 38.7 […]); type: functional
How it was run: (§2)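 Male C57BL/6J mice (7–8 weeks) fed HFC diet (60% fat, 1% cholesterol) for up to 14 weeks. From week 9, given 20 mg/kg i.p. every other day for 6 weeks in saline with 10% ethanol and 10% castor oil, or vehicle. Body weight and food intake recorded daily. At end, mice fasted 6 h, anesthetized, and blood collected into EDTA. Plasma chemistry run on an auto-analyzer; insulin by ultra-sensitive ELISA.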

[14] = system: Mus musculus; test: Antiobesity activity in high fat diet-induced obese C57BL/6J mouse model assessed as LDL cholesterol level at 20 mg/kg, ip administered for every other days for 6 weeks by auto-analyzer method (reference value: 0.9 +/- 0.4 mM); type: functional; how it was run: as §2
[15] = system: 3T3-L1; test: Activation of AMPK pathway in adipogenic cocktail-induced mouse 3T3-L1 cells assessed as increase in AMP to ATP ratio at 1 uM after 24 hrs; type: cell-based; conditions: filed as activator
[16] = system: 3T3-L1; test: Activation of AMPK pathway in mouse 3T3-L1 cells assessed as increase in ACSL mRNA expression at 1 uM after 24 hrs by RT-qPCR analysis; type: cell-based; conditions: filed as activator
[17] = AUC(0 to infinity) in Sprague-Dawley rat at 2 mg/kg, iv up to 24 hrs by LC-MS/MS analysis; conditions: in vivo
[18] = MRT(0 to infinity) in Sprague-Dawley rat at 2 mg/kg, iv up to 24 hrs by LC-MS/MS analysis; conditions: in vivo

Compound: COc1ccc2[nH]c(-c3nc(NCCCCN4CCCC4)c4ccccc4n3)c(C=O)c2c1
Activity [1]: Dose-dependent effect | Activity [2]: 74.2% | inhibition [3]: Active | inhibition [4]: Active | Activity [5]: inactive | Activity [6]: inactive | Activity [7]: Active | Activity [8]: Active | Activity [9]: Active | Activity [10]: Active | AUC(0-t) at 24 h [11]: 308 ng·h/mL | Vd [12]: 40.7 L/kg | Activity [13]: 30.4 g/L | Activity [14]: 0.81 mM

AUC(0-inf) [17]: 671 ng·h/mL | MRT inf [18]: 3.56 h
Compound: CN(C)CCCNc1nc(-c2[nH]c3ccccc3c2C=O)nc2ccccc12
Activity [15]: Active | Activity [16]: Active
